Results published in ChEMBL document CHEMBL1125781, “Peptide to glycopeptide: glycosylated oligopeptide renin inhibitors with attenuated in vivo clearance properties” (J Med Chem, 1991).
*1 amine or outer side, *2 acyl side, *3 side chain or, on linkers, in order; H or OH if unused. Where a SMILES comes first, the peptide text is derived from it. [ ]: non-standard residue; d: D form. The star is where a group is joined. ξ: configuration not given here. X1 = CC(C)C[C@H](N[*:1])[C@@H](O)C[C@H](C(=O)[*:2])C(C)C; NH(2-picolyl-N-oxide) = [O-][n+]1ccccc1CN*; NMeH = CN[C@@H](Cc1c[nH]cn1)C(=O)O; NHCH2(2-pyridyl) = c1ccc(CN*)nc1; X2 = CC(=O)NC1C(N*)OC(CO)C(O)C1O; Ile(3ξ) = CCC(C)[C@H](N)C(=O)O; NHC(CH2OH)3 = OCC(CO)(CO)N*; X3 = OCC1OC(N*)C(O)C(O)C1O; Boc = CC(C)(C)OC(=O)*; CO = O=C([*:1])[*:2]

Columns and labels:
Format in all cases: functional, organism-based
[1] = organism: Rattus norvegicus; test: Compound was tested for the biliary recovery dose in rats
Outline: (§1)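 Anesthetized, bile duct cannulated rats given peptide by tail vein injection, 1 mg kg⁻¹ or the molar equivalent, in 3 mM citric acid/saline vehicle. Blood taken from the orbital sinus at 5 and 60 min. Serum inhibitor concentration measured by renin enzyme activity assay. Percent of recovered dose in bile and urine determined over the 3-h study period. Means, n = 4.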

[2] = organism: Rattus norvegicus; test: Compound was tested for the urinary recovery dose in rats; conditions: Urine; outline: as §1
[3] = test system: Rattus norvegicus; test: Serum concentration at 5 min after iv administration in bile duct cannulated rat; outline: as §1
[4] = test system: Rattus norvegicus; test: Serum concentration at 60 min after iv administration in bile duct cannulated rat; outline: as §1
[5] = test system: Rattus norvegicus; test: Serum concentration at 60 min after iv administration in bile duct cannulated rat.; outline: as §1
[6] = test system: Rattus norvegicus; test: Serum concentration at 5 min after iv administration in bile duct cannulated rat.; outline: as §1

SMILES	Recovery [1]	Recovery [2]	Serum concentration [3]	Serum concentration [4]	Serum concentration [5]	Serum concentration [6]
CCC(C)[C@H](NC(=O)[C@@H](C[C@H](O)[C@H](CC(C)C)NC(=O)[C@H](Cc1c[nH]cn1)N(C)C(=O)[C@H](Cc1ccccc1)NC(=O)[C@@H]1CCCN1C(=O)[C@H](CC(=O)NC1OC(CO)C(O)C(O)C1NC(C)=O)NC(=O)OC(C)(C)C)C(C)C)C(=O)NCc1cccc[n+]1[O-] (stereo partly specified) (Boc-D(X2)PF[NMeH][X1][Ile(3ξ)]-{NH(2-picolyl-N-oxide)})	33%	67%	2580 nM	158 nM		
CCC(C)[C@H](NC(=O)[C@@H](C[C@H](O)[C@H](CC(C)C)NC(=O)[C@H](Cc1c[nH]cn1)N(C)C(=O)[C@H](Cc1ccccc1)NC(=O)[C@@H]1CCCN1C(=O)[C@H](CC(=O)NC1OC(CO)C(O)C(O)C1NC(C)=O)NC(=O)OC(C)(C)C)C(C)C)C(=O)NCc1ccccn1 (stereo partly specified) (Boc-D(X2)PF[NMeH][X1][Ile(3ξ)]-{NHCH2(2-pyridyl)})	76%	24%	1790 nM		20 nM	
CCC(C)[C@H](NC(=O)[C@@H](C[C@H](O)[C@H](CC(C)C)NC(=O)[C@H](Cc1c[nH]cn1)N(C)C(=O)[C@H](Cc1ccccc1)NC(=O)[C@@H]1CCCN1C(=O)[C@H](CC(=O)NC1OC(CO)C(O)C(O)C1O)NC(=O)OC(C)(C)C)C(C)C)C(=O)NCc1ccccn1 (stereo partly specified) (Boc-D(X3)PF[NMeH][X1][Ile(3ξ)]-{NHCH2(2-pyridyl)})	65%	35%	2190 nM	39 nM		
CCC(C)[C@H](NC(=O)[C@@H](C[C@H](O)[C@H](CC(C)C)NC(=O)[C@H](Cc1c[nH]cn1)N(C)C(=O)[C@H](Cc1ccccc1)NC(=O)[C@@H]1CCCN1C(=O)NC(CO)(CO)CO)C(C)C)C(=O)NCc1cccc[n+]1[O-] (stereo partly specified) ({NHC(CH2OH)3-CO}-PF[NMeH][X1][Ile(3ξ)]-{NH(2-picolyl-N-oxide)})	83%	17%			15 nM	1100 nM
